Test results taken from ChEMBL document CHEMBL1147553, “Betulinic acid and its derivatives as anti-angiogenic agents” (Bioorg Med Chem Lett, 2004).
Values after ≈ are worked out from the molar mass of the structure shown.

Assays:
[1] = test system: ECV-304; test: Half-maximal cytotoxic concentration of compound against endothelial cell line ECV304; type: functional, cell-based; details: Homo sapiens
Method in brief: (§1)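 Cells (10⁴) exposed in triplicate wells to 0.5–10 µg/mL compound from DMSO stock (final DMSO <0.1%). Cells grown in DMEM with L-glutamine, 25 mM HEPES, 10% FBS and antibiotics at 37 °C, 5% CO2. MTT read-out after 120 h. IC50 is the mean of three experiments. Specificity ratio is IC50 in tumor cell divided by IC50 in ECV304.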

[2] = Endothelial cell specificity of compound was determined as cytotoxicity on human tumor cell line A549 to that of endothelial cell; type: functional; method in brief: as §1
[3] = Endothelial cell specificity of compound was determined as cytotoxicity on human tumor cell line DU145 to that of endothelial cell; type: functional; method in brief: as §1
[4] = Endothelial cell specificity of compound was determined as cytotoxicity on human tumor cell line L132 to that of endothelial cell; type: functional; method in brief: as §1
[5] = Endothelial cell specificity of compound was determined as cytotoxicity on human tumor cell line PA-1 to that of endothelial cell; type: functional; method in brief: as §1

Row | Structure (SMILES) | IC50 [1] | ECS ratio [2] | ECS ratio [3] | ECS ratio [4] | ECS ratio [5]
1 | CC(C)[C@@H]1CC[C@]2(C(=O)O)CC[C@]3(C)C(CCC4[C@@]5(C)CC/C(=N\NC(=O)c6ccccc6)C(C)(C)C5CC[C@]43C)C12 (stereo not given in full) | 0.39 µg/mL (≈ 0.678 µM) | 27.7 | 7.7 | 1 | 4.3
2 | CC(C)[C@@H]1CC[C@]2(C(=O)O)CC[C@]3(C)C(CCC4[C@@]5(C)CC/C(=N\Nc6c(Cl)cc(Cl)cc6Cl)C(C)(C)C5CC[C@]43C)C12 (stereo not given in full) | 0.21 µg/mL (≈ 0.323 µM) | 19 | 6.6 | 11.4 | 5.2
3 | C=C(C)[C@@H]1CC[C@]2(C(=O)O)CC[C@]3(C)[C@H](CC[C@@H]4[C@@]5(C)CCC(=O)C(C)(C)[C@@H]5CC[C@]43C)[C@@H]12 [BETUNOLIC ACID] | 0.28 µg/mL (≈ 0.616 µM) | 9.8 | 14.2 | 3.2 | 9.2
4 | CC(C)[C@@H]1CC[C@]2(C(=O)O)CC[C@]3(C)C(CCC4[C@@]5(C)CC(Br)[C@H](O)C(C)(C)C5CC[C@]43C)C12 (stereo not given in full) | 0.27 µg/mL (≈ 0.502 µM) | 11.5 | 7 | 3.1 | 7.4
5 | CC(C)[C@@H]1CC[C@]2(C(=O)O)CC[C@]3(C)C(CCC4[C@@]5(C)CC/C(=N\Nc6ccc(F)cc6)C(C)(C)C5CC[C@]43C)C12 (stereo not given in full) | 0.35 µg/mL (≈ 0.62 µM) | 20 | 3.7 | 11.1 | 1.4
6 | C=C(C)[C@@H]1CC[C@]2(C(=O)O)CC[C@]3(C)[C@H](CC[C@@H]4[C@@]5(C)CC[C@H](O)C(C)(C)[C@@H]5CC[C@]43C)[C@@H]12 [BETULINIC ACID] | 1.26 µg/mL (≈ 2.76 µM) | 1.1 | 2.2 | 1 | 3.2
